Measured values reported in ChEMBL document CHEMBL1133663, “Synthesis and biological evaluation of 3,4-diaryloxazolones: A new class of orally active cyclooxygenase-2 inhibitors” (J Med Chem, 2000).

Legend:
[1] = molecular target: Prostaglandin G/H synthase 1 (Homo sapiens, UniProt P23219)
Rattus norvegicus [2] = assay: In vivo inhibition of carrageenan-induced hyperalgesia in rats; assay type: functional
Procedure, shortened: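 Fasted male Wistar rats (200-230 g) given oral drug, then 0.1 mL 1% carrageenan into the left hind paw 1 h later. At 5 h, walking difficulty was scored 0-2 by a blinded observer. Percentage inhibition was taken against vehicle, and ED50 was found by linear regression over four doses (6-8 rats/group).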

Rattus norvegicus [3] = assay: In vivo inhibition of adjuvant arthritis in rats; assay type: functional
Rattus norvegicus [4] = assay: Inhibition of carrageenan paw edema in rats; assay type: functional
Procedure, shortened: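 Fasted male Wistar rats (150-175 g, 6/group) dosed orally in 0.5% methyl cellulose/0.1% Tween (10 mL/kg). One hour later, 0.1 mL 1% carrageenan in saline was given subcutaneously into the left hind paw.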

Rattus norvegicus [5] = assay: In vivo inhibition of pyresis in rats; assay type: functional
Procedure, shortened: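 Male Wistar rats (180-200 g, 6/group) were injected subcutaneously with 15% yeast extract in saline ([…]) and fasted overnight. Next morning rectal temperature was taken, and oral dosing followed 1 h later. Temperature was recorded hourly for 5 h.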

Rattus norvegicus [6] = assay: In vivo inhibition of carrageenan-induced air pouch in rats; assay type: functional
Procedure, shortened: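 Air pouch made in fasted male Wistar rats (150-175 g, 6/group) by injecting 20 mL air subcutaneously on the back on day 0. Oral gavage on day 3, then 5 mL 0.4% carrageenan into the pouch 1 h later.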

Rattus norvegicus [7] = species: Rattus norvegicus; assay: Hemoglobin levels in the different assays ranged from 11.5-14.7 g/dl.; assay type: functional
Rattus norvegicus [8] = assay: Effect on non perforated ulcers(NPU) at the dose of 100 mg/kg.; assay type: functional
Procedure, shortened: (§1)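 Male Wistar rats (150-175 g), fed freely, 10/group, dosed orally once daily for 4 consecutive days in 0.5% methyl cellulose/0.1% Tween. Anaesthetised 24 h after last dose; cardiac blood taken for hemoglobin. Whole intestine opened and scored macroscopically for perforated and nonperforated ulcers (index 0-3); value is ulcer score per incidence (% animals with ulcers).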

Rattus norvegicus [9] = assay: Effect on perforated ulcers(PU) at the dose of 100 mg/kg.; assay type: functional
Procedure, shortened: as §1

Rattus norvegicus [10] = assay: Effect on perforated ulcers(PU) at the dose of 10 mg/kg.; assay type: functional
Procedure, shortened: as §1

Rattus norvegicus [11] = assay: Effect on non perforated ulcers(NPU) at the dose of 10 mg/kg.; assay type: functional
Procedure, shortened: as §1

Sequence of Prostaglandin G/H synthase 1 (P23219 whole entry): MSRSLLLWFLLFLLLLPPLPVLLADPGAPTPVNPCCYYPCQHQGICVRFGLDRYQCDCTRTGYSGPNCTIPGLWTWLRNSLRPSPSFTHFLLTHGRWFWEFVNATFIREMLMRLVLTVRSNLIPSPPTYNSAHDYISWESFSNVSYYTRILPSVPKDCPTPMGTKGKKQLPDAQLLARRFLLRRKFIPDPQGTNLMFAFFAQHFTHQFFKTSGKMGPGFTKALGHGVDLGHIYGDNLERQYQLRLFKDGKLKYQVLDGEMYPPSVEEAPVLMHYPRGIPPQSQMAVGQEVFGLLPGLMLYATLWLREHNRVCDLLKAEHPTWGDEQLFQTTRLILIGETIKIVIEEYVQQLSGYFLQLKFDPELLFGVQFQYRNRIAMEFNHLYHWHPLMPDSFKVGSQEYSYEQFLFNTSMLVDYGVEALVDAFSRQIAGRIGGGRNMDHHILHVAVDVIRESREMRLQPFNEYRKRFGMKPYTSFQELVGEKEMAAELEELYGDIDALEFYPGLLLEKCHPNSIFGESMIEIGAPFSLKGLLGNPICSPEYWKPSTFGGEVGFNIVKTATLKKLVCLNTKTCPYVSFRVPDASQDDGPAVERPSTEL

CS(=O)(=O)c1ccc(-c2coc(=O)n2-c2ccc(F)cc2)cc1
IC50 [1]: 5.1 µM | ED50 (Rattus norvegicus [2]): 2.5 mg/kg | ED50 (Rattus norvegicus [3]): 2.8 mg/kg | ED35 (Rattus norvegicus [4]): 0.6 mg/kg

Cc1cccc(-n2c(-c3ccc(S(N)(=O)=O)cc3)c(C)oc2=O)c1
IC50 [1]: 16.9 µM

COc1ccc(-n2c(-c3ccc(S(N)(=O)=O)cc3)coc2=O)cc1F
IC50 [1]: 5.1 µM | ED35 (Rattus norvegicus [4]): 3 mg/kg

Cc1cccc(-n2c(-c3ccc(S(N)(=O)=O)cc3)coc2=O)c1
IC50 [1]: 6.6 µM | ED50 (Rattus norvegicus [2]): 7.2 mg/kg | ED50 (Rattus norvegicus [5]): 1.8 mg/kg | ED50 (Rattus norvegicus [3]): 0.6 mg/kg | ED35 (Rattus norvegicus [6]): 0.47 mg/kg | ED35 (Rattus norvegicus [4]): 0.9 mg/kg | Hgb levels (Rattus norvegicus [7]): 12.8 g/dL | Ulcer score (Rattus norvegicus [8]): 0 | Ulcer score (Rattus norvegicus [9]): 0

NS(=O)(=O)c1ccc(-c2coc(=O)n2-c2ccc(Cl)c(Cl)c2)cc1
IC50 [1]: 1.5 µM

NS(=O)(=O)c1ccc(-c2coc(=O)n2-c2ccc(C(F)(F)F)cc2)cc1
IC50 [1]: > 100 µM | ED50 (Rattus norvegicus [2]): 8.1 mg/kg | ED50 (Rattus norvegicus [5]): 11 mg/kg | ED50 (Rattus norvegicus [3]): 1 mg/kg | ED35 (Rattus norvegicus [6]): 2.6 mg/kg | ED35 (Rattus norvegicus [4]): 2.4 mg/kg | Hgb levels (Rattus norvegicus [7]): 11.5 g/dL | Ulcer score (Rattus norvegicus [8]): 0 | Ulcer score (Rattus norvegicus [9]): 0

NS(=O)(=O)c1ccc(-c2coc(=O)n2-c2cccc3ccccc23)cc1
IC50 [1]: 37.1 µM

Cc1ccc(-n2c(-c3ccc(S(C)(=O)=O)cc3)coc2=O)cc1
IC50 [1]: 11.6 µM

CCc1ccc(-n2c(-c3ccc(S(C)(=O)=O)cc3)coc2=O)cc1
IC50 [1]: 42.4 µM

NS(=O)(=O)c1ccc(-c2coc(=O)n2-c2cccc(Cl)c2)cc1
IC50 [1]: 10.8 µM | ED35 (Rattus norvegicus [4]): 1.3 mg/kg

CS(=O)(=O)c1ccc(-c2coc(=O)n2-c2ccc(C(F)(F)F)cc2)cc1
IC50 [1]: > 100 µM

NS(=O)(=O)c1ccc(-c2coc(=O)n2-c2ccc(C(=O)O)cc2)cc1
IC50 [1]: > 100 µM

CS(=O)(=O)c1ccc(-c2coc(=O)n2-c2ccc(F)cc2F)cc1
IC50 [1]: 6.94 µM | ED50 (Rattus norvegicus [2]): 21 mg/kg | ED50 (Rattus norvegicus [3]): 2.5 mg/kg | ED35 (Rattus norvegicus [4]): 1.4 mg/kg

Cc1oc(=O)n(-c2ccc(Cl)c(Cl)c2)c1-c1ccc(S(N)(=O)=O)cc1
IC50 [1]: 8.7 µM | ED50 (Rattus norvegicus [2]): 3 mg/kg | ED50 (Rattus norvegicus [5]): 8.7 mg/kg | ED50 (Rattus norvegicus [3]): 1.6 mg/kg | ED35 (Rattus norvegicus [6]): 0.85 mg/kg | ED35 (Rattus norvegicus [4]): 4.4 mg/kg | Hgb levels (Rattus norvegicus [7]): 14.6 g/dL | Ulcer score (Rattus norvegicus [8]): 0 | Ulcer score (Rattus norvegicus [9]): 0

NS(=O)(=O)c1ccc(-c2coc(=O)n2-c2ccccc2F)cc1
IC50 [1]: 27.9 µM | ED50 (Rattus norvegicus [2]): 2.7 mg/kg | ED50 (Rattus norvegicus [5]): 1.2 mg/kg | ED50 (Rattus norvegicus [3]): 0.27 mg/kg | ED35 (Rattus norvegicus [6]): 1.6 mg/kg | ED35 (Rattus norvegicus [4]): 1.7 mg/kg | Hgb levels (Rattus norvegicus [7]): 11.6 g/dL | Ulcer score (Rattus norvegicus [8]): 0 | Ulcer score (Rattus norvegicus [9]): 0

NS(=O)(=O)c1ccc(-c2coc(=O)n2C2CCCCC2)cc1
IC50 [1]: > 100 µM

Cc1ccccc1-n1c(-c2ccc(S(N)(=O)=O)cc2)coc1=O
IC50 [1]: 29 µM

NS(=O)(=O)c1ccc(-c2coc(=O)n2-c2ccc(F)cc2F)cc1
IC50 [1]: 15.3 µM

CS(=O)(=O)c1ccc(-c2coc(=O)n2-c2ccc(Cl)cc2)cc1
IC50 [1]: 13.6 µM | ED35 (Rattus norvegicus [4]): 10 mg/kg

CS(=O)(=O)c1ccc(-c2coc(=O)n2-c2ccccc2F)cc1
IC50 [1]: 13.4 µM | ED50 (Rattus norvegicus [2]): 32 mg/kg | ED50 (Rattus norvegicus [3]): > 3 mg/kg | ED35 (Rattus norvegicus [4]): 2.4 mg/kg

COc1ccc(-n2c(-c3ccc(S(N)(=O)=O)cc3)coc2=O)cc1
IC50 [1]: 0.9 µM

Cc1ccc(-n2c(-c3ccc(S(N)(=O)=O)cc3)coc2=O)cc1
IC50 [1]: 10.9 µM | ED50 (Rattus norvegicus [2]): 3.8 mg/kg | ED50 (Rattus norvegicus [5]): 3.3 mg/kg | ED50 (Rattus norvegicus [3]): 0.34 mg/kg | ED35 (Rattus norvegicus [6]): 1.7 mg/kg | ED35 (Rattus norvegicus [4]): 0.7 mg/kg | Hgb levels (Rattus norvegicus [7]): 12.9 g/dL | Ulcer score (Rattus norvegicus [8]): 0 | Ulcer score (Rattus norvegicus [9]): 0

NS(=O)(=O)c1ccc(-c2coc(=O)n2-c2ccc(Cl)cc2)cc1
IC50 [1]: 7 µM | ED50 (Rattus norvegicus [2]): 0.5 mg/kg | ED50 (Rattus norvegicus [5]): 2.3 mg/kg | ED50 (Rattus norvegicus [3]): 0.2 mg/kg | ED35 (Rattus norvegicus [6]): 1.2 mg/kg | ED35 (Rattus norvegicus [4]): 1.6 mg/kg | Hgb levels (Rattus norvegicus [7]): 12.5 g/dL | Ulcer score (Rattus norvegicus [8]): 2.1 | Ulcer score (Rattus norvegicus [9]): 3

NS(=O)(=O)c1ccc(-c2coc(=O)n2-c2ccc(F)cc2)cc1
IC50 [1]: 13.2 µM | ED50 (Rattus norvegicus [2]): 3.9 mg/kg | ED50 (Rattus norvegicus [5]): 2.4 mg/kg | ED50 (Rattus norvegicus [3]): 0.6 mg/kg | ED35 (Rattus norvegicus [6]): 0.4 mg/kg | ED35 (Rattus norvegicus [4]): 2 mg/kg | Hgb levels (Rattus norvegicus [7]): 12.6 g/dL | Ulcer score (Rattus norvegicus [8]): 0 | Ulcer score (Rattus norvegicus [9]): 0

NS(=O)(=O)c1ccc(-c2coc(=O)n2-c2ccccc2Cl)cc1
IC50 [1]: 35.4 µM

CS(=O)(=O)c1ccc(-c2coc(=O)n2-c2ccccc2)cc1
IC50 [1]: 33.6 µM

NS(=O)(=O)c1ccc(-c2coc(=O)n2-c2ccccc2)cc1
IC50 [1]: 24.4 µM | ED50 (Rattus norvegicus [2]): 1.1 mg/kg | ED50 (Rattus norvegicus [5]): 0.5 mg/kg | ED50 (Rattus norvegicus [3]): 0.15 mg/kg | ED35 (Rattus norvegicus [6]): 1.2 mg/kg | ED35 (Rattus norvegicus [4]): 0.4 mg/kg | Hgb levels (Rattus norvegicus [7]): 14.8 g/dL | Ulcer score (Rattus norvegicus [8]): 0 | Ulcer score (Rattus norvegicus [9]): 0

Cc1oc(=O)n(-c2ccc(F)cc2)c1-c1ccc(S(N)(=O)=O)cc1
IC50 [1]: 45.8 µM | ED50 (Rattus norvegicus [2]): 14 mg/kg | ED50 (Rattus norvegicus [3]): 3 mg/kg | ED35 (Rattus norvegicus [4]): 1.1 mg/kg

CCc1ccc(-n2c(-c3ccc(S(N)(=O)=O)cc3)coc2=O)cc1
IC50 [1]: 10.4 µM

NS(=O)(=O)c1ccc(-c2coc(=O)n2-c2cccc(C(=O)O)c2)cc1
IC50 [1]: > 100 µM

Cc1ccc(-n2c(-c3ccc(S(N)(=O)=O)cc3)c(C)oc2=O)cc1
IC50 [1]: 43.5 µM | ED35 (Rattus norvegicus [4]): 2.6 mg/kg

COc1ccc(-n2c(-c3ccc(S(N)(=O)=O)cc3)coc2=O)cc1Cl
IC50 [1]: 5.8 µM | ED35 (Rattus norvegicus [4]): 2.4 mg/kg

Cc1oc(=O)n(-c2ccccc2)c1-c1ccc(S(N)(=O)=O)cc1
IC50 [1]: 49.3 µM | ED50 (Rattus norvegicus [2]): 7.7 mg/kg | ED50 (Rattus norvegicus [3]): > 3 mg/kg | ED35 (Rattus norvegicus [4]): 1.7 mg/kg

Cc1ccc(-c2cc(C(F)(F)F)nn2-c2ccc(S(N)(=O)=O)cc2)cc1 [CELECOXIB]
ED50 (Rattus norvegicus [2]): 6.2 mg/kg | ED50 (Rattus norvegicus [5]): 0.6 mg/kg | ED50 (Rattus norvegicus [3]): 0.5 mg/kg | ED35 (Rattus norvegicus [6]): 3 mg/kg | ED35 (Rattus norvegicus [4]): 1.1 mg/kg | Hgb levels (Rattus norvegicus [7]): 13.2 g/dL | Ulcer score (Rattus norvegicus [8]): 0 | Ulcer score (Rattus norvegicus [9]): 0

COc1ccc2c(c1)c(CC(=O)O)c(C)n2C(=O)c1ccc(Cl)cc1 [INDOMETHACIN]
ED50 (Rattus norvegicus [2]): 1.2 mg/kg | ED50 (Rattus norvegicus [5]): 1.5 mg/kg | ED50 (Rattus norvegicus [3]): 0.22 mg/kg | ED35 (Rattus norvegicus [6]): 2 mg/kg | ED35 (Rattus norvegicus [4]): 1 mg/kg | Hgb levels (Rattus norvegicus [7]): 5.7 g/dL | Ulcer score (Rattus norvegicus [10]): 280 | Ulcer score (Rattus norvegicus [11]): 300

COc1ccc2cc([C@H](C)C(=O)O)ccc2c1 [NAPROXEN]
ED50 (Rattus norvegicus [2]): 5.2 mg/kg | ED50 (Rattus norvegicus [5]): 0.8 mg/kg | ED50 (Rattus norvegicus [3]): 6.1 mg/kg | ED35 (Rattus norvegicus [6]): 1.4 mg/kg | ED35 (Rattus norvegicus [4]): 0.45 mg/kg | Hgb levels (Rattus norvegicus [7]): 7.5 g/dL
